# Results of several laboratories.
# Protocols differ between the studies behind these lines.
# Target: Ribosomal protein S6 kinase beta-1 (RPS6KB1, Homo sapiens, UniProt P23443)
# Observed: enzyme activity
# Mode: inhibitor
Compound,assay,setting,remaining activity
O=S(=O)(Nc1cc(Sc2ncn[nH]2)c(O)c2ccccc12)c1ccc(-c2ccccc2)cc1,,1 µM,≥ 75%
O=C(Nc1cnn(-c2csc(C(=O)NC3COC3)c2)c1)Nc1ccccc1Cl,,5 µM,92.1%
CC(C)(C)c1nc2c(s1)c1nc(N)ncc1c1ccc(NS(=O)(=O)c3c(F)cccc3F)c(F)c12,radiometric,1 µM,87%
CC(C)(O)[C@H]1CC[C@H](Nc2ccc3ncc(-c4cccc(C(F)(F)F)c4)n3n2)CC1,,1 µM,96.8%
Cc1[nH]c(/C=C2\C(=O)Nc3ccc(F)cc32)c(C)c1C(=O)N[C@H]1CCN(C(=O)N(C)C)C1,,1 µM,52%
Cn1c(=O)n(-c2ccc(C(C)(C)C#N)cc2)c2c3cc(-c4cnc5ccccc5c4)ccc3ncc21,,10 µM,109%
O=C(Nc1cnn(-c2csc(C(=O)NC3COC3)c2)c1)Nc1c(F)cccc1Cl,,5 µM,97.7%
COc1cc(Nc2cnc(C#N)c(O[C@H](C)CN(C)C)n2)ncc1-c1cnn(C)c1,radiometric,1 µM,55%
Nc1nc(NC2CCCCC2)sc1C(=O)c1ccccc1,,10 µM,78%
CCN(CC)CCNC(=O)c1c(C)[nH]c(/C=C2\C(=O)Nc3ccc(F)cc32)c1C,,1 µM,31%
Cc1cnc(NC2CCOCC2)nc1-n1cnc(C(=O)NC(CN)c2cc(F)cc(Cl)c2)c1 (stereo not drawn),radiometric,1 µM,71%
Oc1cccc(-c2nc(N3CCOCC3)c3oc4ncccc4c3n2)c1,,10 µM,90%
